Measurements as given in ChEMBL document CHEMBL1146666, “N-[1-Aryl-2-(1-imidazolo)ethyl]-guanidine derivatives as potent inhibitors of the bovine mitochondrial F1F0 ATP hydrolase” (Bioorg Med Chem Lett, 2004).

What was measured:
[1] = target: T1, Mitochondrial complex V; ATP synthase (Bos taurus, UniProt P00829+P05630+P05631+P05632); assay: Inhibitory activity against bovine mitochondrial F1F0 ATP hydrolase; format: protein-complex assay
[2] = target: T1, Mitochondrial complex V; ATP synthase; assay: Inhibitory activity against bovine mitochondrial F1F0-ATP synthase; format: protein-complex assay
Outline: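 Synthase direction read as the rise in A340 in a hexokinase:glucose-6-phosphate dehydrogenase coupled assay.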

T1 sequence (P05632 whole entry): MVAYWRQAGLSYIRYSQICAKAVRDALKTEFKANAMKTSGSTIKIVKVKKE
T1 sequence (P00829 whole entry): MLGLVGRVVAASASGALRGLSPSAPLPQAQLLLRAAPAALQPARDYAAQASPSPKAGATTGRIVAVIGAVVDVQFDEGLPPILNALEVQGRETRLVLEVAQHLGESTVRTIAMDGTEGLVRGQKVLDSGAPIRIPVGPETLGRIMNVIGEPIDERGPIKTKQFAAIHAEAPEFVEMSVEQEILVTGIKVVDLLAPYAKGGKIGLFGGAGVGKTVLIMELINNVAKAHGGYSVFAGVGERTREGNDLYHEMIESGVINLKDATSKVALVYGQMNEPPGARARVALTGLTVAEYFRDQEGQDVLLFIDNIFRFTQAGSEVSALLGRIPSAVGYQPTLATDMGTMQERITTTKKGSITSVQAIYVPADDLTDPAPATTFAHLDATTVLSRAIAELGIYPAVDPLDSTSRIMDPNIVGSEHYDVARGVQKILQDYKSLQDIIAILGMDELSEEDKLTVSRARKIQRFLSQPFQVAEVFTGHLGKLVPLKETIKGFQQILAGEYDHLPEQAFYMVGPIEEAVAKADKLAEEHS
T1 sequence (P05631 whole entry): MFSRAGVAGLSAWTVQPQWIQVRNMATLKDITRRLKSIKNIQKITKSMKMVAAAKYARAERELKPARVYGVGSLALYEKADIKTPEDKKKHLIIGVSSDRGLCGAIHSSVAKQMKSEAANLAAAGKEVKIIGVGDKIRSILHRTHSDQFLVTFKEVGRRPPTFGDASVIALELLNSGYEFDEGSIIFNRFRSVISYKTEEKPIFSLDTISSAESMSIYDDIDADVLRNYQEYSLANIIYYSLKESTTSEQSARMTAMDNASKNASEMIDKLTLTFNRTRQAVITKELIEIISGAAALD
T1 sequence (P05630 whole entry): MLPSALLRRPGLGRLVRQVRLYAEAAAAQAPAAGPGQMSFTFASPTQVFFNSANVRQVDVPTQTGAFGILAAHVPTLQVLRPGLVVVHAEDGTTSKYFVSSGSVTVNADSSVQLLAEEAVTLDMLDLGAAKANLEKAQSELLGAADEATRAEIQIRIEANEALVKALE

Cc1ccc(C(Cn2ccnc2)OC(=S)Nc2ccc(Cl)cc2)c(C)c1 (configuration not stated)
IC50 [1]: 31.4 µM | IC50 [2]: > 100 µM

S=C(Nc1ccc(Cl)cc1Cl)OC(Cn1ccnc1)c1ccc(Cl)cc1Cl (configuration not stated)
IC50 [1]: 0.03 µM | IC50 [2]: > 100 µM

N#CN/C(=N\C(Cn1ccnc1)c1ccc(Cl)cc1Cl)Nc1cccc(Cl)c1Cl (configuration not stated)
IC50 [1]: 2.49 µM | IC50 [2]: > 100 µM

O=C(Nc1ccc(Cl)cc1Cl)OC(Cn1ccnc1)c1ccc(Cl)cc1Cl (configuration not stated)
IC50 [1]: 6.77 µM | IC50 [2]: > 100 µM

N#CN/C(=N/c1ccc(Cl)cc1Cl)NC(Cn1ccnc1)c1ccc(Cl)cc1Cl (configuration not stated)
IC50 [1]: 0.6 µM | IC50 [2]: > 100 µM

CCC(=O)C(Nc1ccc(Cl)cc1)NC(Cn1ccnc1)c1ccc(Cl)cc1Cl (configuration not stated)
IC50 [1]: 2.27 µM | IC50 [2]: > 100 µM

Cc1ccc(NC(=S)OC(Cn2ccnc2)c2ccc(Cl)cc2Cl)c(C)c1 (configuration not stated)
IC50 [1]: 0.23 µM | IC50 [2]: > 100 µM

O=C(c1ccc(Cl)cc1)C(Nc1ccc(Cl)cc1)NC(Cn1ccnc1)c1ccc(Cl)cc1Cl (configuration not stated)
IC50 [1]: 0.082 µM | IC50 [2]: > 100 µM

N#CN/C(=N\C(Cn1ccnc1)c1cc(C(F)(F)F)ccc1C(F)(F)F)Nc1ccc(Cl)cc1Cl (configuration not stated)
IC50 [1]: 0.71 µM | IC50 [2]: > 100 µM

N#CN/C(=N/c1cccc(Cl)c1)NC(Cn1ccnc1)c1ccc(Cl)cc1Cl (configuration not stated)
IC50 [1]: 9.17 µM | IC50 [2]: > 100 µM

Cc1ccc(NC(=S)OC(Cn2ccnc2)c2ccc(Cl)cc2Cl)cc1 (configuration not stated)
IC50 [1]: 0.66 µM | IC50 [2]: > 100 µM

N#Cc1ccc(C(=O)C(Nc2ccc(Cl)cc2)NC(Cn2ccnc2)c2ccc(Cl)cc2Cl)cc1 (configuration not stated)
IC50 [1]: 0.28 µM | IC50 [2]: > 100 µM

N#CN/C(=N\C(Cn1ccnc1)c1ccc(Cl)cc1Cl)Nc1ccc(Cl)cc1 (configuration not stated)
IC50 [1]: 8.8 µM | IC50 [2]: > 100 µM

S=C(Nc1ccc(Cl)cc1Cl)NC(Cn1ccnc1)c1ccc(Cl)cc1Cl (configuration not stated)
IC50 [1]: 2.41 µM | IC50 [2]: > 100 µM

S=C(Nc1ccccc1)OC(Cn1ccnc1)c1ccc(Cl)cc1Cl (configuration not stated)
IC50 [1]: 3.6 µM | IC50 [2]: > 100 µM

S=C(Nc1ccc(Cl)cc1)OC(Cn1ccnc1)c1ccc(Cl)cc1Cl (configuration not stated)
IC50 [1]: 0.43 µM | IC50 [2]: > 100 µM

N#CN=C(Nc1ccccc1Cl)NC(Cn1ccnc1)c1ccc(Cl)cc1Cl (configuration not stated)
IC50 [1]: 2.23 µM | IC50 [2]: > 100 µM

N#Cc1cccc(C(=O)C(Nc2ccc(Cl)cc2)NC(Cn2ccnc2)c2ccc(Cl)cc2Cl)c1 (stereo in doubt; 19a)
IC50 [1]: 0.033 µM

N#Cc1cccc(C(=O)C(Nc2ccc(Cl)cc2)NC(Cn2ccnc2)c2ccc(Cl)cc2Cl)c1 (stereo in doubt; form 1)
IC50 [1]: > 100 µM | IC50 [2]: > 100 µM
